Reference: PubChem BioAssay AID624014 (Broad Institute, 2012)
Values joined by “and” are separate entries in the source; they are usually repeats but may differ in a detail not shown here. Identical values can stand only once.

test system: Candida glabrata growth in glycerol medium, OD600, 48 h; assay: single-agent C. glabrata growth inhibition on glycerol, dose response, glycerol medium, OD600, dry powder, set 4 (AID 624014)
Method in brief: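 Test system: Candida glabrata yeast cells, whole-organism growth assay; compound dosing: pin-transferred compounds; timing: compound exposure 48 h at 30 °C, static, humidified; signal: OD600 absorbance; control set: amphotericin B at 10 µM as positive control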

Structure (SMILES) | AC50
CCOC(=O)N1C(=O)C2(CCCCC2)N(c2ccc(F)cc2)C1=S | 0.00616 µM
CC1/C=C/C=C\C=C\C=C\C=C\C=C\C=C\C(O[C@H]2OC(C)C(O)C(N)C2O)CC2OC(O)(CC(O)CC(O)C(O)CCC(O)CC(O)CC(=O)OC(C)C(C)C1O)CC(O)C2C(=O)O (stereo partly drawn) | 0.602 µM
CCOC(=O)N1C(=O)C2(CCCCC2)N(c2ccccc2)C1=S | 0.0194 µM
CCOC(=O)N1C(=O)C2(CCCCC2)N(c2ccc(C#N)cc2)C1=S | 0.0278 µM
CCOC(=O)N1C(=O)C2(CCCCC2)N(c2ccc(C)cc2)C1=S | 0.0318 µM and 0.0224 µM
C/C=C/[C@@H]1[C@H]2C[C@@H](C)CC[C@@H]2C(C)=C[C@H]1C(=O)c1c(O)c(-c2ccc(O)cc2)c[nH]c1=O | 2.45 µM
CCOC(=O)N1C(=O)C2(CCCCC2)N(c2ccc(Cl)cc2)C1=S | 0.0138 µM
CCOC(=O)N1C(=O)C2(CCCCC2)N(c2cccc(C)c2)C1=S | 0.0239 µM
